Series [1] deals with Staphylococcus aureus. Kind of series: Antibacterial activity against Staphylococcus aureus E19977 infected in NMRI mouse assessed as log reduction in bacterial cfu in peritoneum at 200 mg/kg, sc administered as single dose 2 hrs after infection measured between 4 to 19 hrs. It counts as functional. The settings on record: route subcutaneous. In short, it runs like this:
(§1)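 Female outbred NMRI mice (25 to 30 g) were infected i.p. with 0.5 ml of 10^7.7 CFU/ml S. aureus E19977 in 5% (wt/vol) mucin. The first dose was given 2 h after inoculation, either once or as three doses every 8 h, with four mice per group. Mice were euthanized 19 h after treatment onset and washed peritoneally with 2.0 ml saline. Total CFU were counted by duplicate spotting of 10-fold dilutions on 5% blood agar.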

Series [2] deals with Staphylococcus aureus. The series is described as follows: Antibacterial activity against Staphylococcus aureus E19977 infected in NMRI mouse assessed as log reduction in intracellular bacterial cfu in peritoneum at 200 mg/kg, sc administered as single dose 2 hrs after infection measured between 4 to 19 hrs. It counts as functional, organism-based. Further details: dose 200 mg/kg. In short, it runs like this: (§2)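 NMRI mice were infected i.p. and given one or three doses (every 8 h), starting 2 h post-inoculation, at 200 mg/kg or 60 mg/kg, four mice per group. Peritoneal washes were sampled over 19 h of treatment. Total, extracellular and intracellular CFU/ml (lysostaphin separation) were compared with the pretreatment level; mean ± range, n = 2. Untreated controls were sampled only at 6 h of infection.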

For series [3], the system named is Staphylococcus aureus. The series is described as follows: Antibacterial activity against Staphylococcus aureus E19977 infected in NMRI mouse assessed as log reduction in bacterial cfu in peritoneum at 60 mg/kg, sc administered as single dose 2 hrs after infection measured within 4 hrs. It counts as functional. As to conditions: route subcutaneous. Summed up: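 Female NMRI mice were infected i.p. with S. aureus E19977 (10^7.7 CFU/ml, 0.5 ml, 5% mucin). They were treated 2 h post-inoculation with a single 60 mg/kg dose and sampled after 4 h of treatment. Peritoneal-wash CFU were plated on blood agar. Δlog10 CFU/ml was calculated against vehicle-treated controls with the same infection duration.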

Series [4] concerns Staphylococcus aureus. The series is described as follows: Bactericidal activity against Staphylococcus aureus E19977 assessed as log reduction in cfu at 2 mg/liter after 12 hrs by time-kill study. Type of series: functional. In short, it runs like this: (§3)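 Clinical bacteremia isolate (penicillin-resistant, methicillin-susceptible). Exponential-phase bacteria were placed in an in vitro kinetic model that simulates drug elimination without changing the inoculum. The starting drug level matched the human free peak serum concentration after a single dose, with simulated human elimination half-life. Samples were taken at 0, 2, 4, 6, 8, 12 and 24 h, with growth controls in each run.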

The subject of series [5] is Staphylococcus aureus. The series is described as follows: Bactericidal activity against Staphylococcus aureus E19977 assessed as log reduction in cfu at 2 mg/liter upto 24 hrs by time-kill study. Type of series: functional. In short, it runs like this:
as §3

Series [6] has as its system Staphylococcus aureus. The series is described as follows: Bactericidal activity against Staphylococcus aureus E19977 assessed as log reduction in cfu at 1.5 mg/liter upto 24 hrs by time-kill study. Type of series: functional. Summed up:
as §3

The test system of series [7] is Staphylococcus aureus. Kind of series: Bactericidal activity against Staphylococcus aureus E19977 assessed as log reduction in cfu at 9 mg/liter after 24 hrs by time-kill study. It counts as functional, organism-based. Summed up:
(§4)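 In vitro kinetic model simulating antibiotic elimination without inoculum change. Exponential-phase E19977 was added at a final 10^6.3 CFU/ml. Starting drug concentration matched the human free peak, with the human half-life simulated. Samples were plated on 5% blood agar at 0, 2, 4, 6, 8, 12 and 24 h, with growth controls in each run. Results are shown as mean and range, n = 2.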

Series [8] deals with Staphylococcus aureus. Kind of series: Bactericidal activity against Staphylococcus aureus E19977 assessed as log reduction in cfu at 2 mg/liter after 24 hrs by time-kill study. Type of series: functional, organism-based. Summed up: as §4
Series [9] deals with Staphylococcus aureus. The series is described as follows: Bactericidal activity against Staphylococcus aureus E19977 assessed as log reduction in cfu at 1.5 mg/liter after 24 hrs by time-kill study. Type of series: functional, organism-based. Summed up: as §4
The subject of series [10] is Staphylococcus aureus. The series is described as follows: Bactericidal activity against Staphylococcus aureus E19977 assessed as log reduction in cfu at 20 mg/liter after 24 hrs by time-kill study. It counts as functional, organism-based. In short, it runs like this:
as §4

In series [11] the test system is Staphylococcus aureus. Kind of series: Bactericidal activity against Staphylococcus aureus E19977 assessed as log reduction in cfu at 0.5 mg/liter after 24 hrs by time-kill study. It counts as functional, organism-based. In short, it runs like this: as §4
For series [12], the system named is Staphylococcus aureus. Kind of series: Antibacterial activity against Staphylococcus aureus E19977 infected in NMRI mouse assessed as log reduction in bacterial cfu in peritoneum at 200 mg/kg, sc administered 2 hrs after infection measured after 4 hrs. Also on record: dose 200 mg/kg. Type of series: functional, organism-based. In short, it runs like this:
(§5)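 Dose–response in i.p.-infected NMRI mice (mucin adjuvant). Single doses of 200, 60, 30, 20 or 10 mg/kg were given 2 h after inoculation, with 4–16 mice per group. Peritoneal wash was sampled 4 h later and split by lysostaphin/centrifugation into total, extra- and intracellular counts, then expressed as Δlog10 CFU/ml against log dose. Vehicle controls were plotted as 0.3 mg/kg. Hill fit (variable slope); static dose interpolated.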

In series [13] the test system is Staphylococcus aureus. The series is described as follows: Antibacterial activity against Staphylococcus aureus E19977 infected in NMRI mouse assessed as log reduction in intracellular bacterial cfu in peritoneum at 200 mg/kg, sc administered 2 hrs after infection measured after 4 hrs. It counts as functional, organism-based. Also on record: dose 200 mg/kg. In short, it runs like this: as §5

Series [14] deals with Staphylococcus aureus. The series is described as follows: Antibacterial activity against Staphylococcus aureus E19977 infected in NMRI mouse assessed as log reduction in extracellular bacterial cfu in peritoneum at 200 mg/kg, sc administered 2 hrs after infection measured after 4 hrs. Also on record: dose 200 mg/kg. Type of series: functional, organism-based. In short, it runs like this: as §5

In series [15] the test system is Staphylococcus aureus. Kind of series: Antibacterial activity against Staphylococcus aureus E19977 infected in NMRI mouse assessed as log reduction in intracellular bacterial cfu in peritoneum at 60 mg/kg, sc administered as single dose 2 hrs after infection measured after 4 hrs. It counts as functional, organism-based. Also on record: dose 60 mg/kg. Summed up: (§6)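 NMRI mice were infected i.p. with S. aureus E19977 in 5% mucin. A single dose (60 mg/kg or 10 mg/kg) was given 1, 2 or 3 h after inoculation, four mice per group. Peritoneal wash was sampled after 4 h of treatment and separated into total, extracellular and intracellular counts by lysostaphin/centrifugation. Δlog10 CFU/ml was calculated against vehicle-treated mice infected for the same time (5, 6 or 7 h).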

In series [16] the test system is Staphylococcus aureus. Kind of series: Antibacterial activity against Staphylococcus aureus E19977 infected in NMRI mouse assessed as log reduction in intracellular bacterial cfu in peritoneum at 60 mg/kg, sc administered as single dose 3 hrs after infection measured after 4 hrs. It counts as functional, organism-based. Also on record: dose 60 mg/kg. Summed up:
as §6

The subject of series [17] is Staphylococcus aureus. The series is described as follows: Antibacterial activity against Staphylococcus aureus E19977 infected in NMRI mouse assessed as log reduction in extracellular bacterial cfu in peritoneum at 60 mg/kg, sc administered as single dose 1 hr after infection measured after 4 hrs. Type of series: functional, organism-based. Also on record: dose 60 mg/kg. In short, it runs like this:
as §6

Series [18] relates to Staphylococcus aureus. Kind of series: Antibacterial activity against Staphylococcus aureus E19977 infected in NMRI mouse assessed as log reduction in extracellular bacterial cfu in peritoneum at 10 to 200 mg/kg, sc administered 2 hrs after infection measured after 4 hrs. It counts as functional, organism-based. In short, it runs like this:
as §5

The test system of series [19] is Staphylococcus aureus. The series is described as follows: Antibacterial activity against Staphylococcus aureus E19977 infected in NMRI mouse assessed as log reduction in bacterial cfu in peritoneum at 200 mg/kg, sc administered 2 hrs after infection evry 8 hrs as three-dose regimen measured after 19 hrs. It counts as functional. The settings on record: route subcutaneous. In short, it runs like this: as §1

For series [20], the system named is Staphylococcus aureus. The series is described as follows: Antibacterial activity against Staphylococcus aureus E19977 infected in NMRI mouse assessed as log reduction in intracellular bacterial cfu in peritoneum at 200 mg/kg, sc administered 2 hrs after infection evry 8 hrs as three-dose regimen measured after 19 hrs. Type of series: functional, organism-based. Further details: dose 200 mg/kg. In short, it runs like this:
as §2

Series [21] relates to Staphylococcus aureus. Kind of series: Antibacterial activity against Staphylococcus aureus E19977 by Etest. Type of series: functional.
The nature of series [22]: Cmax in human at 1000 mg, po. Also on record: dose 1000 mg, route oral. It counts as ADME, organism-based. The settings on record: in vivo.
The next series has as its system Serum. Kind of series: Protein binding in human serum at 1000 mg, po. Type of series: ADME, organism-based. As to conditions: in vivo.

≈ marks a conversion by molar mass, not a printed value. Calls of active or inactive are those of the source. Where only a bound is given, the exact number is not on record here.

Broadly, the MIC is the smallest concentration in the dilution series that meets the test's criterion for growth inhibition. The low end stands for greater potency, the high end for weaker potency. Usually Cmax stands for the peak of the concentration-time curve. For the molecule `Cc1onc(-c2c(Cl)cccc2Cl)c1C(=O)N[C@@H]1C(=O)N2[C@@H]1SC(C)(C)[C@@H]2C(=O)O` [DICLOXACILLIN], the FC is given as less than 1 in the series with Staphylococcus aureus [1]; less than 1 in the series with Staphylococcus aureus [3]; 2 in the series with Staphylococcus aureus [4]; 2 with Staphylococcus aureus [5]; 2 in the series with Staphylococcus aureus [6]; 2 in the series on Staphylococcus aureus [19]. Further, the outcome in the series with Staphylococcus aureus [2], in the series on Staphylococcus aureus [7], in the series on Staphylococcus aureus [8], in the series with Staphylococcus aureus [9], in the series with Staphylococcus aureus [10] and in the series with Staphylococcus aureus [11] was inactive. For the same molecule, the result in the series with Staphylococcus aureus [13], in the series on Staphylococcus aureus [16] and with Staphylococcus aureus [20] was inactive. The result in the series with Staphylococcus aureus [12], with Staphylococcus aureus [14], with Staphylococcus aureus [15] and in the series on Staphylococcus aureus [17] was Active. Besides, the Activity entry is “Dose-dependent effect” with Staphylococcus aureus [18] and 95% with Serum. The molecule also displayed an MIC in the series with Staphylococcus aureus [21] of 0.5 µg/mL (≈ 1.06 µM). This molecule also returned a Cmax in series [22] of 30000 ng/mL.

The record behind these values is ChEMBL document CHEMBL1649157, “Intracellular activity of antibiotics against Staphylococcus aureus in a mouse peritonitis model” (Antimicrob Agents Chemother, 2009).
